ChEMBL document CHEMBL1221201, “Extension of Drosophila melanogaster life span with a GPCR peptide inhibitor” (Nat Chem Biol, 2007)
pIC50, pKd: −log10 of the molar value. Values belong to the compound of their own block, whether it stands above or below them. Activity calls are given as the source filed them. No cut-off for these calls is given here.

How the values were obtained:
[1] = biological target: T1, G-protein coupled receptor Mth (Drosophila melanogaster, UniProt O97148); assay: Binding affinity to Drosophila melanogaster Mth ectodomain
T1 sequence (O97148 whole entry): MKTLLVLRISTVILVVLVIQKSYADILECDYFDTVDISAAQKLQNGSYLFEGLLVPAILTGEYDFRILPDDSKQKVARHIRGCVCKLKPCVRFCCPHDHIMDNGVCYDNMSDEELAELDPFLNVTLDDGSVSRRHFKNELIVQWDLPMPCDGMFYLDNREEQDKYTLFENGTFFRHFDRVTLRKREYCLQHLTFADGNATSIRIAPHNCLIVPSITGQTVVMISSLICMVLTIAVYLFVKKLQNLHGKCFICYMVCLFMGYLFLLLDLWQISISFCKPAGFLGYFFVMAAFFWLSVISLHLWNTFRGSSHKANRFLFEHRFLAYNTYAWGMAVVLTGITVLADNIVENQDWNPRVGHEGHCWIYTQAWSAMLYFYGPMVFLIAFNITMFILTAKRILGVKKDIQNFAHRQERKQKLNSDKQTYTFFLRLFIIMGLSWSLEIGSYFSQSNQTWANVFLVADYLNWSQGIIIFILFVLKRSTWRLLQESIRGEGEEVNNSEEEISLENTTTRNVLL
Outline: (§1)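 Mth ectodomain (His6-tagged, C-terminal biotinylation tag, expressed in baculovirus-infected High 5 cells, biotinylated with BirA) immobilized at ~500 RU. Peptide was injected at the indicated concentrations, 45 μl per injection. Sensorgrams were double-referenced against a negative control flow cell and averaged buffer blanks. Kinetic parameters came from a global fit to a 1:1 bimolecular interaction model.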

[2] = biological target: T2, G-protein coupled receptor Mth (Drosophila melanogaster) (UniProt O97148); assay: Binding affinity to Drosophila melanogaster Mth ectodomain transfected in CHO cells up to 5 uM by SPR
T2 sequence (whole entry): T1 sequence (O97148 whole entry)

Drosophila melanogaster [3] = assay: Increase in maximal life span of Drosophila melanogaster GAL4/UAS--[…] transgene insertion line 41.6 at 29 degC; type: functional
Drosophila melanogaster [4] = assay: Increase in life span of Drosophila melanogaster GAL-4/UAS--[…] transgene insertion line 11.1 at 29 degC; type: functional
Drosophila melanogaster [5] = assay: Increase in life span of Drosophila melanogaster GAL-4/UAS--[…] transgene insertion line 41.2 at 29 degC; type: functional
[6] = biological target: T2, G-protein coupled receptor Mth (Drosophila melanogaster); assay: Binding affinity to Drosophila melanogaster full-length Mth-GFP transfected into CHO cells at 150 nM by fluorescence microscopy
Drosophila melanogaster [7] = assay: Increase in maximal life span of Drosophila melanogaster GAL-4/UAS--[…] transgene insertion line 41.6 at 25 degC; type: functional
Outline: (§2)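 da-GAL4-driven UAS–R8-12 insertion line 41.6 male adults were maintained at 25 °C and followed by survival curves. Mean and maximal adult lifespans are the average of two independent trials, with about 90 to 120 flies per curve.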

[8] = Binding affinity to G-protein coupled receptor MthW12S mutant of Drosophila melanogaster 300 nM by fluorescence microscopy
Outline: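 Intrinsic Trp fluorescence with excitation at 295 nm. 300 nM peptide was titrated with Trp-less Mth W120S ectodomain, emission read at 345 nm, in 10 mM KH2PO4 pH 7.2, 150 mM NaCl. Complexes were mixed for 5 min in a stirred cell before reading. KD came from the titration.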

Drosophila melanogaster [9] = assay: Increase in mean life span of Drosophila melanogaster GAL-4/UAS--[…] transgene insertion line 41.6 at 25 degC; type: functional; outline: as §2
Drosophila melanogaster [10] = assay: Increase in mean life span of Drosophila melanogaster GAL4/UAS--[…] transgene insertion line 41.6 at 29 degC; type: functional
[11] = biological target: T1, G-protein coupled receptor Mth; assay: Inhibition of Drosophila melanogaster Mth […] transfected into human HEK cells assessed as inhibition of N-Stunted-induced Mth signaling; type: cell-based, HEK293
Outline: (§3)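 HEK 293 cells stably expressing Mth-B were plated on Matrigel and loaded with 4 μM Fluo-4 (45 min at room temperature, then 15 min at 37 °C) in HEPES pH 7.5 HBSS buffer with BSA and 2.5 mM probenecid. After baseline readings, antagonist was added, followed by agonist peptide. Calcium fluorescence (ex 494/em 520 nm) was read for ~5 min. Values were background-subtracted and fitted to sigmoidal curves.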

[12] = biological target: T2, G-protein coupled receptor Mth (Drosophila melanogaster); assay: Inhibition of Drosophila melanogaster Mth […] transfected into human HEK cells assessed as inhibition of N-Stunted-induced Mth signaling up to 10 uM; type: cell-based; settings: HEK293; outline: as §3
Drosophila melanogaster [13] = assay: Displacement of radiolabeled 30-mer synthetic peptide mRNA from Drosophila melanogaster Mth ectodomain at 30 uM
Outline: (§4)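 35S-methionine-labelled RNA-peptide fusions were RNase-treated and bound to Mth ectodomain immobilized on NeutrAvidin-agarose (~1 mg Mth per ml matrix). For competition, unlabelled peptide at various concentrations was included in the binding buffer during the initial binding step.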

Drosophila melanogaster [14] = assay: Displacement of radiolabeled full-length R8-01 mRNA from Drosophila melanogaster Mth ectodomain at 10 uM; outline: as §4
Drosophila melanogaster [15] = assay: Displacement of radiolabeled full-length R8-01 mRNA from Drosophila melanogaster Mth ectodomain up to 150 uM; outline: as §4
[16] = biological target: T2, G-protein coupled receptor Mth (Drosophila melanogaster); assay: Binding affinity to Drosophila melanogaster Mth ectodomain at 100 nM measured by SPR; outline: as §1
[17] = biological target: T2, G-protein coupled receptor Mth (Drosophila melanogaster); assay: Binding affinity to Drosophila melanogaster Mth ectodomain at 300 nM measured by SPR; outline: as §1
[18] = biological target: T2, G-protein coupled receptor Mth (Drosophila melanogaster); assay: Binding affinity to Drosophila melanogaster Mth ectodomain at 900 nM measured by SPR; outline: as §1
[19] = biological target: T2, G-protein coupled receptor Mth (Drosophila melanogaster); assay: Binding affinity to Drosophila melanogaster Mth ectodomain at 1500 nM measured by SPR; outline: as §1
Drosophila melanogaster [20] = assay: Displacement of radiolabeled full-length R8-04 mRNA from Drosophila melanogaster Mth ectodomain at 10 uM; outline: as §4

Activity [2]: inactive
Compound: H-MAPRAVWIQAAIQAMFRLA-OH

inhibition [12]: inactive
Compound: CC[C@H](C)[C@H](NC(=O)[C@H](C)NC(=O)[C@H](CCCNC(=N)N)NC(=O)[C@H](CCC(N)=O)NC(=O)[C@@H](NC(=O)[C@H](Cc1c[nH]c2ccccc12)NC(=O)[C@@H](NC(=O)[C@H](C)NC(=O)[C@H](CCCNC(=N)N)NC(=O)[C@@H]1CCCN1C(=O)[C@@H](C)N)C(C)C)[C@@H](C)CC)C(=O)N[C@@H](CCC(N)=O)C(=O)N[C@@H](C)C(=O)N[C@@H](CCSC)C(=O)N[C@@H](Cc1ccccc1)C(=O)N[C@@H](CCCNC(=N)N)C(=O)N[C@@H](CC(C)C)C(=O)N[C@@H](C)C(=O)N[C@@H](CO)C(=O)N[C@@H](CCCNC(=N)N)C(=O)N[C@@H](CCC(N)=O)C(=O)N[C@@H](CCC(=O)O)C(=O)N[C@@H](CO)C(=O)N[C@@H](CCCCN)C(=O)N[C@@H](C)C(=O)N[C@@H](Cc1ccccc1)C(=O)N[C@@H](CC(N)=O)C(=O)O

pKd [1]: > 7.52
Compound: H-RYVWYLRTKHRRSLRLRSACARGSSA-OH

Activity [2]: inactive
Compound: H-MAPRAVAIQRAIQAMFRLAGY-OH

pKd [1]: 7.74
pIC50 [11]: 6.94
Compound: CC[C@H](C)[C@H](NC(=O)[C@H](C)NC(=O)[C@H](CCCNC(=N)N)NC(=O)[C@H](CCC(N)=O)NC(=O)[C@@H](NC(=O)[C@H](Cc1c[nH]c2ccccc12)NC(=O)[C@@H](NC(=O)[C@H](C)NC(=O)[C@H](CCCNC(=N)N)NC(=O)[C@@H]1CCCN1C(=O)[C@H](C)N)C(C)C)[C@@H](C)CC)C(=O)N[C@@H](CCC(N)=O)C(=O)N[C@@H](C)C(=O)N[C@@H](CCSC)C(=O)N[C@@H](Cc1ccccc1)C(=O)N[C@@H](CCCNC(=N)N)C(=O)N[C@@H](CC(C)C)C(=O)N[C@@H](C)C(=O)N[C@@H](CO)C(=O)N[C@@H](CCCNC(=N)N)C(=O)N[C@@H](CCC(N)=O)C(=O)N[C@@H](CCC(=O)O)C(=O)N[C@@H](CO)C(=O)N[C@@H](CCCCN)C(=O)N[C@@H](C)C(=O)N[C@@H](Cc1ccccc1)C(=O)N[C@@H](CC(N)=O)C(=O)O

More lines, now with the values behind:

Compound: H-GDDMYRIREFLANYRPIWVMRSNLAQL-OH
pKd [1]: > 7.52

Compound: H-RLVWIVRSRHFGPRLRMALLGSDRKMW-OH
pKd [1]: 7.74
Activity (Drosophila melanogaster [3]): 26%
Activity (Drosophila melanogaster [4]): 40%
Activity (Drosophila melanogaster [5]): 31%
Activity [6]: Active
Activity (Drosophila melanogaster [7]): 36%
pKd [8]: 7.82
Activity (Drosophila melanogaster [9]): 49%
Activity (Drosophila melanogaster [10]): 38%
pIC50 [11]: 7.35
inhibition [12]: inactive

Compound: H-NVSWGSFPSSWLQRYYLAKRREADVTL-OH
pKd [1]: 7.51
Activity (Drosophila melanogaster [13]): 79%
Activity (Drosophila melanogaster [14]): 96%
Activity (Drosophila melanogaster [15]): inactive

Compound: H-VRIGYTSKPGGMNPGNSYTMSIIRMLI-OH
pKd [1]: 6.49
Activity [16]: Active
Activity [17]: Active
Activity [18]: Active
Activity [19]: Active
Activity (Drosophila melanogaster [20]): 94%
